Measurements: ChEMBL document CHEMBL2046373, “Discovery of a potent thiadiazole class of histamine h3 receptor antagonist for the treatment of diabetes” (ACS Med Chem Lett, 2012)
pIC50, pKi: −log10 of the molar value.

Tests used:
Histamine H3 receptor [1] = target: Histamine H3 receptor (Homo sapiens, UniProt Q9Y5N1); assay: Displacement of [3H]-N-alpha-methylhistamine from human recombinant histamine H3 receptor after 30 mins by scintillation counting
Histamine H3 receptor [2] = target: Histamine H3 receptor (Mus musculus, UniProt P58406); assay: Displacement of [3H]-N-alpha-methylhistamine from mouse recombinant histamine H3 receptor after 30 mins by scintillation counting
Cytochrome P450 2C9 [3] = target: T1, Cytochrome P450 2C9 (Homo sapiens, UniProt P11712); assay: Inhibition of CYP2C9 under co-incubation conditions; format: ADME; conditions: read-out: INH
[4] = Cmax in ICR mouse plasma at 30 mg/kg, po after 4 hrs; format: ADME, organism-based; parameters: dose 30 mg/kg, route oral
Outline: (§1)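 ICR mice were given a single 30 mg/kg oral dose. Total brain and plasma concentrations were measured 4 h later, and the brain/plasma ratio was taken from these levels.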

hERG (KCNH2) = hERG (KCNH2) (Homo sapiens, UniProt Q12809); assay: Inhibition of human ERG at 10 uM by high-throughput rubidium efflux assay
[5] = Drug level in ICR mouse brain at 30 mg/kg, po after 4 hrs; format: ADME, organism-based; parameters: dose 30 mg/kg, route oral; conditions: read-out: Drug uptake; outline: as §1
Cytochrome P450 3A4 [6] = target: T2, Cytochrome P450 3A4 (Homo sapiens, UniProt P08684); assay: Inhibition of CYP3A4 under preincubation conditions; format: ADME; conditions: read-out: INH
Mus musculus [7] = assay: Ex vivo receptor occupancy of histamine H3 receptor in ICR mouse brain cortex using [3H]- N-alpha-Methylhistamine at 30 mg/kg, po after 30 mins by scintillation counting; format: functional
Cytochrome P450 2C9 [8] = target: T1, Cytochrome P450 2C9; assay: Inhibition of CYP2C9 under preincubation conditions; format: ADME; conditions: read-out: INH
Cytochrome P450 2D6 [9] = target: T3, Cytochrome P450 2D6 (Homo sapiens, UniProt P10635); assay: Inhibition of CYP2D6 under co-incubation conditions; format: ADME; conditions: read-out: INH
Cytochrome P450 2D6 [10] = target: T3, Cytochrome P450 2D6; assay: Inhibition of CYP2D6 under preincubation conditions; format: ADME
Cytochrome P450 3A4 [11] = target: T2, Cytochrome P450 3A4; assay: Inhibition of CYP3A4 under co-incubation conditions; format: ADME; conditions: read-out: INH
[12] = AUC (0 to 6 hrs) in rat at 10 mg/kg, po; format: ADME, organism-based; parameters: time < 6 hr, dose 10 mg/kg, route oral; conditions: plasma
Mus musculus [13] = assay: Antihyperglycemic activity in po dosed STZ-induced type 2 diabetic model of ICR mouse assessed as reduction of HbA1c level administered qd for 12 days; format: functional, organism-based
Outline: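 STZ diet-induced obese type 2 diabetic mice were dosed orally once daily for 12 days at 10 and 30 mg/kg. The end point was change in glycated hemoglobin (HbA1c), compared with vehicle (0) controls.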

Mus musculus [14] = assay: Antihyperglycemic activity in STZ-induced type 2 diabetic model of ICR mouse assessed as reduction of non-fasting blood glucose level at 30 mg/kg, po qd for 2 days; format: functional
Outline: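 Streptozotocin-diabetic ICR mice (STZ 80 mg/kg ip; blood glucose 250–500 mg/dL) received oral dosing at 30 mg/kg once daily. Non-fasting glucose was read daily before each dose. Data are mean ± SEM, n = 12/group, compared with vehicle (0) controls.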

[15] = Ratio of drug level in brain to plasma in ICR mouse; format: ADME; conditions: read-out: BPR; outline: as §1

T1 sequence (P11712 whole entry): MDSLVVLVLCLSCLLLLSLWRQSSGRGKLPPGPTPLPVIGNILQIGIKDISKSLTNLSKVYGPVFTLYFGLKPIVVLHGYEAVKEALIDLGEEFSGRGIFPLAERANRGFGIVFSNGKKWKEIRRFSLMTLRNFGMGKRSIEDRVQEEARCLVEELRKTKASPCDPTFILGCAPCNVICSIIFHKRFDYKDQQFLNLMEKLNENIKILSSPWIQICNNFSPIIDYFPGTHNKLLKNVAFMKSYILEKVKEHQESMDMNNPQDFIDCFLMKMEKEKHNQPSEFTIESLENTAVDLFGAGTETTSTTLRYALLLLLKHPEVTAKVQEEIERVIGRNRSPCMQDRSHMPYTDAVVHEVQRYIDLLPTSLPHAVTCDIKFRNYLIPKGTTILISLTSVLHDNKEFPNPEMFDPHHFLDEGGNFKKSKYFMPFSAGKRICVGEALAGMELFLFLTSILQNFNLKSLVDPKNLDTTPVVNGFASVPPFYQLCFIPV
T2 sequence (P08684 whole entry): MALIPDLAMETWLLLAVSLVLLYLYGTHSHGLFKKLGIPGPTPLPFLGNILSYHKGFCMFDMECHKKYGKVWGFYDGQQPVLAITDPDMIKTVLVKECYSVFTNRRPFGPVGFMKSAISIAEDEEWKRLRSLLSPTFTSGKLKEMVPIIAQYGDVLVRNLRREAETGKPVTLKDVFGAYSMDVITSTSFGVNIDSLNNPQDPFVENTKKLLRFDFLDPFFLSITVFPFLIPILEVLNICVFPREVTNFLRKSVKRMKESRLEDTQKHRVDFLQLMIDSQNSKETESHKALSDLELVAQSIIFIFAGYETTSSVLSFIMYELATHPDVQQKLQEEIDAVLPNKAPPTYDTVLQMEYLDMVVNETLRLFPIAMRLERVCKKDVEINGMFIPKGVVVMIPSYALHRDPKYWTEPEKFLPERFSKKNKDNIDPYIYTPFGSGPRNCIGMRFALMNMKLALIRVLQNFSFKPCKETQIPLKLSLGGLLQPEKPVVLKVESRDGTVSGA
T3 sequence (P10635 whole entry): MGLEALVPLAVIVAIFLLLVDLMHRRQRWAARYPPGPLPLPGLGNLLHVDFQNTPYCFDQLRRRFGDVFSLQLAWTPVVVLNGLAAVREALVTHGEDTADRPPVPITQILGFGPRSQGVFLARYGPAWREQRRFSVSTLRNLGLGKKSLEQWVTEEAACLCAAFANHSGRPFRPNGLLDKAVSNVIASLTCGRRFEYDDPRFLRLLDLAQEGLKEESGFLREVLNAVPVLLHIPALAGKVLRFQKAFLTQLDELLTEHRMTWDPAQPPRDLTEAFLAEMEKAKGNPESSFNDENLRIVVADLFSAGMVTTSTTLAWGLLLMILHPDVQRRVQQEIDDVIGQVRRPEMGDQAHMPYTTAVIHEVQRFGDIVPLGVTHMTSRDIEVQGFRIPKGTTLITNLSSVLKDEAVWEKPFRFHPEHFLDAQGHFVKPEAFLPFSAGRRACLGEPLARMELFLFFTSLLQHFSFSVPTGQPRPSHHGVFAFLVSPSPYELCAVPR
Sequence of hERG (KCNH2) (Q12809 whole entry): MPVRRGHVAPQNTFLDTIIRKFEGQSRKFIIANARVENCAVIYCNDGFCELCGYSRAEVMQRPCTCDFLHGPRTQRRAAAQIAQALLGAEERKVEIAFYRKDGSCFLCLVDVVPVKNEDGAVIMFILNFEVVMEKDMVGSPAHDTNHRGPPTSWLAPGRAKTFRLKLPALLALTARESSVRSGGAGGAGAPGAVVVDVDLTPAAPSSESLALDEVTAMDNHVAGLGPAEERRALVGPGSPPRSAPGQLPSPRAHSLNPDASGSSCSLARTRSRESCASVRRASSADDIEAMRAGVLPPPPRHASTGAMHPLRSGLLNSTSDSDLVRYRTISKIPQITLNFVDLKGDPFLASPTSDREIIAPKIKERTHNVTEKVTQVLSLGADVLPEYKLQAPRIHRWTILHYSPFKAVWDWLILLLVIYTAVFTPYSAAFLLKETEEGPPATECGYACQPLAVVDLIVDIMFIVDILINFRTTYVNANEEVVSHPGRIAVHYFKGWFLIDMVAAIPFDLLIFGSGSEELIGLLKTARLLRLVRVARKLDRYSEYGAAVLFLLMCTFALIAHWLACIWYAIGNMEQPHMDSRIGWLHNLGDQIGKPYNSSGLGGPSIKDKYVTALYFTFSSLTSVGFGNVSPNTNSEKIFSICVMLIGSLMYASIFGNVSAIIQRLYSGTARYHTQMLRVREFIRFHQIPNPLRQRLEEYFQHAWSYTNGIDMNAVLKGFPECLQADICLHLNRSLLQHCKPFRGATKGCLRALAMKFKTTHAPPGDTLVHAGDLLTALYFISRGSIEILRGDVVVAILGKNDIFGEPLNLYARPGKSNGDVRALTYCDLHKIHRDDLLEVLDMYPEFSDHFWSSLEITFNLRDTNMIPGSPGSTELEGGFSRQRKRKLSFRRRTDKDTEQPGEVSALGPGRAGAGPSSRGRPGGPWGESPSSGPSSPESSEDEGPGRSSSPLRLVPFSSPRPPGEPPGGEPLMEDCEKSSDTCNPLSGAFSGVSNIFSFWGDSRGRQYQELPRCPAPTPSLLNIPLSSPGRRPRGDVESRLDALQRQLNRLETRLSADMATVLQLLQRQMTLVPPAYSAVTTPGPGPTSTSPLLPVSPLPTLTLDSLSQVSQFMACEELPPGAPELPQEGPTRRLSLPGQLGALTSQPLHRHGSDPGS
Sequence of Histamine H3 receptor (Mus musculus, UniProt P58406) (P58406 whole entry): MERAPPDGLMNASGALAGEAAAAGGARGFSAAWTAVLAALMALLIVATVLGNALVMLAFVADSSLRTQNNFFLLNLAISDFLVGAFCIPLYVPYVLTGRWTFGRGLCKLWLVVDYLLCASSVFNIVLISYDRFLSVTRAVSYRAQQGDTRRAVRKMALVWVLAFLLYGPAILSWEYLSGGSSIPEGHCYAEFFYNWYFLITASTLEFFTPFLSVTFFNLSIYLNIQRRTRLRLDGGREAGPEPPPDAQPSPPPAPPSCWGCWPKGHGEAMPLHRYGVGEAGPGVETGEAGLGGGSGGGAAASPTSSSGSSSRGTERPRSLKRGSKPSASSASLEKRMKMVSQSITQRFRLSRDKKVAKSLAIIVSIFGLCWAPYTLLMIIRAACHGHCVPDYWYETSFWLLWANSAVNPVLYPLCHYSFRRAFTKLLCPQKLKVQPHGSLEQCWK
Sequence of Histamine H3 receptor (Homo sapiens, UniProt Q9Y5N1) (Q9Y5N1 whole entry): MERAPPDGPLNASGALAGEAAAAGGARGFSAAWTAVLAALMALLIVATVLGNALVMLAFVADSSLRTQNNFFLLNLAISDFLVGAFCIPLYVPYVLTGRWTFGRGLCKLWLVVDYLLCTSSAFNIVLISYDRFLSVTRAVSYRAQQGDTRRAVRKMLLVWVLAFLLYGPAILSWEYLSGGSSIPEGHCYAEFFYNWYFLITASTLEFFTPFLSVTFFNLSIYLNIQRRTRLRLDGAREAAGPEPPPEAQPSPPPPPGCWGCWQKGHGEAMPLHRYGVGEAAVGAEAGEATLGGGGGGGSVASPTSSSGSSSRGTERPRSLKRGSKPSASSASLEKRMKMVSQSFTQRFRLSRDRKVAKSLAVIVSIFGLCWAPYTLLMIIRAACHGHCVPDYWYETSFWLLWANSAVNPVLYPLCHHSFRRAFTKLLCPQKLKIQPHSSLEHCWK

Row | SMILES | pKi (Histamine H3 receptor [1]) | pKi (Histamine H3 receptor [2]) | also measured
1 | FC1CCCN(c2nnc(N3CCC(N4CCCCC4)CC3)s2)C1 (stereo unspecified) | 7.18 | 7.25 | –
2 | c1ccc(C2CN(c3nnc(N4CCC(N5CCCCC5)CC4)s3)CCO2)nc1 (stereo in doubt; 5r) | 8.30 | 7.96 | –
3 | C1=C(c2ccccn2)CCCN1c1nnc(N2CCC(N3CCCCC3)CC2)s1 | 8.52 | 8.30 | pIC50 (Cytochrome P450 2C9 [3]): < 4.70; Cmax [4]: 1470 ng/mL; inhibition at 10 µM (hERG (KCNH2)): 54%; concentration at 4 h [5]: 1040 ng/g; pIC50 (Cytochrome P450 3A4 [6]): < 4.70; Activity (Mus musculus [7]): 85%; pIC50 (Cytochrome P450 2C9 [8]): < 4.70; pIC50 (Cytochrome P450 2D6 [9]): < 4.70; INH (Cytochrome P450 2D6 [10]): > 20 µM; pIC50 (Cytochrome P450 3A4 [11]): < 4.70
4 | OC1(c2ncccn2)CCCN(c2nnc(N3CCC(N4CCCCC4)CC3)s2)C1 (stereo unspecified) | 7.17 | 7.11 | –
5 | FC1(F)CCN(c2nnc(N3CCC(N4CCCCC4)CC3)s2)C1 | 7.21 | 7.21 | AUC(0-t) at 6 h [12]: 545 ng·h/mL
6 | C1=C(c2ccccn2)CN(c2nnc(N3CCC(N4CCCCC4)CC3)s2)CC1 | 7.92 | 7.31 | –
7 | FC1(F)CCN(c2nnc(N3CCC(N4CCCCC4)CC3)s2)CC1 | 7.82 | 7.74 | AUC(0-t) at 6 h [12]: 2490 ng·h/mL
8 | C1=C(c2ncccn2)CN(c2nnc(N3CCC(N4CCCCC4)CC3)s2)CC1 | 7.85 | 7.36 | –
9 | OC1(c2ccccn2)CCCN(c2nnc(N3CCC(N4CCCCC4)CC3)s2)C1 (stereo unspecified) | 7.28 | 7.26 | –
10 | COC1CCCN(c2nnc(N3CCC(N4CCCCC4)CC3)s2)C1 (stereo unspecified) | 7.43 | 7.34 | –
11 | c1cnc(C2CN(c3nnc(N4CCC(N5CCCCC5)CC4)s3)CCO2)cn1 (stereo unspecified) | 8.10 | 7.80 | –
12 | O=C(Nc1nnc(N2CCC(N3CCCCC3)CC2)s1)NC1CCCC1 | – | 7.33 | –
13 | O=C1N(c2nnc(N3CCC(N4CCCCC4)CC3)s2)CCN1C1CCCC1 | 7.47 | 7.28 | –
14 | c1ccc(C2CN(c3nnc(N4CCC(N5CCCCC5)CC4)s3)CCO2)nc1 (stereo in doubt; 5t) | 7.47 | 7.17 | –
15 | O=C1CCCCN1c1nnc(N2CCC(N3CCCCC3)CC2)s1 | 6.92 | 6.92 | –
16 | c1ccc(C2CCCN(c3nnc(N4CCC(N5CCCCC5)CC4)s3)C2)cc1 (stereo unspecified) | 7.12 | 6.96 | –
17 | OC1CCCN(c2nnc(N3CCC(N4CCCCC4)CC3)s2)C1 (stereo unspecified) | 7.34 | 7.17 | –
18 | CC1CN(c2nnc(N3CCC(N4CCCCC4)CC3)s2)CC(C)O1 (stereo unspecified) | 7.28 | 7.46 | AUC(0-t) at 6 h [12]: 4320 ng·h/mL
19 | c1ccc(C2CN(c3nnc(N4CCC(N5CCCCC5)CC4)s3)CCO2)nc1 (single isomer, unassigned; enantiomer 2) [listing 1 of 2 here] | – | – | Activity (Mus musculus [13]): Dose-dependent effect
20 | COC1(c2ccccn2)CCCN(c2nnc(N3CCC(N4CCCCC4)CC3)s2)C1 (stereo unspecified) | 7.96 | 7.27 | –
21 | O=C1N(c2ccccc2)CCCN1c1nnc(N2CCC(N3CCCCC3)CC2)s1 | 7.52 | 7.49 | –
22 | FC1(c2ccccn2)CCCN(c2nnc(N3CCC(N4CCCCC4)CC3)s2)C1 (stereo unspecified) | 8.40 | 8.15 | pIC50 (Cytochrome P450 2C9 [3]): < 4.70; Cmax [4]: 2970 ng/mL; inhibition at 10 µM (hERG (KCNH2)): 16%; Activity (Mus musculus [14]): 67.91 mg/dL; concentration at 4 h [5]: 674 ng/g; pIC50 (Cytochrome P450 3A4 [6]): < 4.70; Activity (Mus musculus [7]): 92%; pIC50 (Cytochrome P450 2C9 [8]): < 4.70; pIC50 (Cytochrome P450 2D6 [9]): < 4.70; INH (Cytochrome P450 2D6 [10]): > 20 µM; pIC50 (Cytochrome P450 3A4 [11]): < 4.70; Kp [15]: 0.227
23 | c1ccc(C2CN(c3nnc(N4CCC(N5CCCCC5)CC4)s3)CCO2)nc1 (single isomer, unassigned; enantiomer 2) [listing 2 of 2 here] | 8.52 | 8.40 | pIC50 (Cytochrome P450 2C9 [3]): < 4.70; Cmax [4]: 1500 ng/mL; inhibition at 10 µM (hERG (KCNH2)): 26%; Activity (Mus musculus [14]): 104.5 mg/dL; concentration at 4 h [5]: 24 ng/g; pIC50 (Cytochrome P450 3A4 [6]): < 4.70; Activity (Mus musculus [7]): 74%; pIC50 (Cytochrome P450 2C9 [8]): < 4.70; pIC50 (Cytochrome P450 2D6 [9]): < 4.70; INH (Cytochrome P450 2D6 [10]): > 20 µM; pIC50 (Cytochrome P450 3A4 [11]): < 4.70; Kp [15]: 0.016
